This is an account of results in ChEMBL document CHEMBL4699576, “Oxidized Juncuenin B Analogues with Increased Antiproliferative Activity on Human Adherent Cell Lines: Semisynthesis and Biological Evaluation” (J Nat Prod, 2020).

pIC50: −log10 of the molar value. The source made the active and inactive calls. The calls are words filed in the database; no cut-off is given here. A value given as a limit tells only on which side of the number the result lay.

As usually defined, the pIC50 is the negative decadic logarithm of the IC50, by convention in mol/L.

Experiment [1] has as its system SiHa. The experiment in a line: Antiproliferative activity against human SiHa cells assessed as reduction in cell viability at 0.1 to 30 uM after 72 hrs by MTT assay. It is filed as functional, cell-based. The conditions noted are these: dose microM 0.1-30, time 72.0 hrs. The essentials:
(§1)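 Cells were grown in MEM with 10% FBS, 1% nonessential amino acids and 1% penicillin–streptomycin–amphotericin B at 37 °C in humidified 5% CO2. They were seeded at 5000 cells/well and exposed to 0.1–30 μM compound for 72 h. MTT (5 mg/mL solution) was added for 4 h, and formazan was dissolved in DMSO and read at 545 nm against untreated cells. IC50 values came from normalized sigmoidal dose–response fits.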

Experiment [2] concerns HeLa. The experiment is described as follows: Antiproliferative activity against human HeLa cells assessed as reduction in cell viability at 0.1 to 30 uM after 72 hrs by MTT assay. The conditions noted are these: dose microM 0.1-30, time 72.0 hrs.
The subject of experiment [3] is A2780. The experiment in a line: Antiproliferative activity against human A2780 cells assessed as reduction in cell viability at 0.1 to 30 uM after 72 hrs by MTT assay. The settings on record: dose microM 0.1-30, time 72.0 hrs. It is filed as functional, cell-based. The essentials: as §1
For orientation: Formazan colour is commonly taken as a measure of viable cells.

Experiment [4] deals with C-33-A. The experiment is described as follows: Antiproliferative activity against human C33A cells assessed as reduction in cell viability at 0.1 to 30 uM after 72 hrs by MTT assay. The settings on record: dose microM 0.1-30, time 72.0 hrs. It is filed as functional, cell-based. Summed up:
(§2)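 C33A cells were kept in MEM with 10% FBS, 1% nonessential amino acids and 1% penicillin–streptomycin–amphotericin B at 37 °C under 5% CO2. They were seeded at 10 000 cells/well and treated with 0.1–30 μM for 72 h. MTT (5 mg/mL solution) was added for 4 h, and formazan was dissolved in DMSO and read at 545 nm against untreated controls. IC50 values came from normalized sigmoidal curve fits.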

Experiment [5] concerns MCF7. The experiment in a line: Antiproliferative activity against human MCF7 cells assessed as reduction in cell viability at 0.1 to 30 uM after 72 hrs by MTT assay. The settings on record: dose microM 0.1-30, time 72.0 hrs.
The subject of experiment [6] is NIH3T3. The experiment is described as follows: Antiproliferative activity against mouse NIH/3T3 cells assessed as reduction in cell viability at 0.1 to 30 uM after 72 hrs by MTT assay. It is filed as functional, cell-based. The conditions noted are these: dose microM 0.1-30, time 72.0 hrs. The essentials: as §1
Another experiment deals with AGS. The experiment in a line: Antiproliferative activity against human AGS cells assessed as reduction in cell viability after 48 hrs by Alamar Blue assay. It is filed as functional, cell-based. Background: Alamar Blue is a resazurin reagent that responds to reducing activity.
For another experiment, the system named is SGC-7901. The experiment is described as follows: Antiproliferative activity against human SGC-7901 cells assessed as reduction in cell viability after 48 hrs by Alamar Blue assay. The conditions noted are these: SGC-7901, 48 h. It is filed as functional, cell-based.
Experiment [7] concerns SiHa. The experiment is described as follows: Antiproliferative activity against human SiHa cells assessed as reduction in cell viability after 72 hrs by MTT assay. It is filed as functional, cell-based. Summed up:
as §1

Experiment [8] concerns T47D. The experiment is described as follows: Antiproliferative activity against human T47D cells assessed as reduction in cell viability after 72 hrs by MTT assay. It is filed as functional, cell-based. The essentials: as §1
The test system of experiment [9] is NIH3T3. The experiment in a line: Antiproliferative activity against mouse NIH/3T3 cells assessed as reduction in cell viability after 72 hrs by MTT assay. It is filed as functional, cell-based. The settings on record: NIH3T3, 72 h. The essentials:
as §1

The test system of experiment [10] is A2780. The experiment in a line: Antiproliferative activity against human A2780 cells assessed as reduction in cell viability after 72 hrs by MTT assay. It is filed as functional, cell-based. The conditions noted are these: A2780, 72 h. The essentials: as §1
Experiment [11] can be described thus: Selectivity ratio of IC50 for antiproliferative activity against human T47D cells to IC50 for antiproliferative activity against human MCF7 cells. It is filed as functional.
For experiment [12], the system named is HeLa. The experiment in a line: Antiproliferative activity against human HeLa cells assessed as reduction in cell viability after 72 hrs by MTT assay. It is filed as functional, cell-based. Summed up: as §1
The test system of experiment [13] is MCF7. The experiment is described as follows: Antiproliferative activity against human MCF7 cells assessed as reduction in cell viability after 72 hrs by MTT assay. It is filed as functional, cell-based. The settings on record: MCF7, 72 h. Summed up: as §1
The subject of another experiment is MDA-MB-231. The experiment is described as follows: Antiproliferative activity against human MDA-MB-231 cells assessed as reduction in cell viability after 72 hrs by MTT assay. The conditions noted are these: MDA-MB-231, 72 h. It is filed as functional, cell-based.
For experiment [14], the system named is T47D. The experiment is described as follows: Antiproliferative activity against human T47D cells assessed as reduction in cell viability at 0.1 to 30 uM after 72 hrs by MTT assay. It is filed as functional, cell-based. The conditions noted are these: dose microM 0.1-30, time 72.0 hrs. Summed up: as §1
For experiment [15], the system named is C-33-A. The experiment in a line: Antiproliferative activity against human C33A cells assessed as reduction in cell viability after 72 hrs by MTT assay. It is filed as functional, cell-based. Summed up: as §2

On to `C=CC1=C(C)C(=O)C=C2c3ccc(O)c(C)c3CC[C@]21OCC`, for which the result in the experiment on SiHa [1], with HeLa [2], in the experiment with A2780 [3] and in the experiment on C-33-A [4] was inactive.
Take `C=Cc1c(C)c(O)c(OC)c2c3c(ccc12)C(C)(OC)C(=O)C=C3` (racemic): the outcome in the experiment on MCF7 [5], in the experiment on HeLa [2], in the experiment with A2780 [3], in the experiment with C-33-A [4] and in the experiment on NIH3T3 [6] was inactive.
For the compound `C=Cc1c(C)c(O)cc2c3c(ccc12)C(C)(OCC)C(=O)C=C3` (racemic), the result with MCF7 [5], in the experiment on HeLa [2], with A2780 [3], with C-33-A [4] and in the experiment on NIH3T3 [6] was inactive.
Regarding `C=CC1=C(C)C(=O)C=C2C3(OC)C=CC(=O)C(C)=C3CCC21OC` (racemic; 2a), the result with MCF7 [5], in the experiment on HeLa [2], in the experiment on A2780 [3], in the experiment on C-33-A [4] and with NIH3T3 [6] was inactive.
With `C=Cc1cc(O)cc2ccc3c(C)c(O)ccc3c12`, the figures for the pIC50 with AGS and in the experiment on SGC-7901 were 4.48 and 4.44, respectively.
As for `C=CC1=C(C)C(=O)C=C2C3(OC)C=CC(=O)C(C)=C3CCC21OC` (racemic; 2b), the result in the experiment with MCF7 [5], with HeLa [2], in the experiment on A2780 [3], with C-33-A [4] and in the experiment on NIH3T3 [6] was inactive.
With `C=CC1=C(C)C(=O)C=C2C3=C(CCC21OCC)C(C)(OCC)C(=O)C=C3` (racemic; 6b), the outcome in the experiment on MCF7 [5], in the experiment on HeLa [2], with A2780 [3], with C-33-A [4] and in the experiment with NIH3T3 [6] was Active.
Consider `C=CC1=C(C)C(=O)C=C2C3=C(CC[C@@]21OC)[C@@](C)(OC)C(=O)C=C3` (stereo in doubt), for which the pIC50 is 4.70 with SiHa [7] and 4.82 in the experiment with T47D [8].
As for `C=CC1=C(C)C(=O)C=C2c3ccc(O)c(C)c3CC[C@]21OC`, the result in the experiment on MCF7 [5], in the experiment with HeLa [2], in the experiment on A2780 [3] and in the experiment on C-33-A [4] was inactive.
As for `C=CC1=C(C)C(=O)C=C2C3=C(CCC21OCC)C(C)(OCC)C(=O)C=C3` (racemic; 6a), the result with MCF7 [5], in the experiment with HeLa [2], in the experiment on A2780 [3], in the experiment with C-33-A [4] and in the experiment with NIH3T3 [6] was Active.
Turning to `C=CC1=C(C)C(=O)C(OCCCC)(OCCCC)c2c1ccc1c2C=CC(=O)C1(C)OCCCC` (racemic), the result in the experiment with MCF7 [5], in the experiment on HeLa [2], in the experiment on A2780 [3], with C-33-A [4] and in the experiment on NIH3T3 [6] was inactive.
For the compound `C=CC1=C(C)C(=O)C=C2C3(OCC)C=CC(=O)C(C)=C3CCC21OCC` (racemic), the result in the experiment on MCF7 [5], in the experiment with HeLa [2], in the experiment on A2780 [3], in the experiment with C-33-A [4] and in the experiment with NIH3T3 [6] was inactive.
`C=CC1=C(C)C(=O)C=C2C3=C(CC[C@]21OC)[C@@](C)(OC)C(=O)C=C3` (stereo in doubt): the pIC50 was < 4.52 in the experiment with NIH3T3 [9], 4.70 in the experiment with SiHa [7] and 4.82 with T47D [8].
As for `C=Cc1c(C)c(O)cc2c1CCc1c-2ccc(O)c1C`, the pIC50 is 5.14 in the experiment on A2780 [10]; < 4.52 in the experiment with NIH3T3 [9]; 5.54 with HeLa [12]; 4.93 with MCF7 [13]; 5.03 with MDA-MB-231. Further, in [11], the “Ratio IC50” value is reported as 2.5.
With `C=CC1=C(C)C(=O)C=C2C3=C(CC[C@@]21OC)[C@](C)(OC)C(=O)C=C3` (stereo in doubt), the pIC50 with A2780 [10] was 5.11; in the experiment on NIH3T3 [9], 4.67; with SiHa [7], 4.70; in the experiment on T47D [8] it was 4.82; in the experiment on C-33-A [15], 5.28. The outcome with HeLa [2] and with T47D [14] was Active.
As for `C=CC1=C2CCc3c(ccc(O)c3C)C2=CC(=O)C1(C)OCC` (racemic), the outcome with MCF7 [5], in the experiment with HeLa [2], in the experiment with A2780 [3], with C-33-A [4] and in the experiment with NIH3T3 [6] was inactive.
On to `C=CC1=C(C)C(=O)C=C2C3=C(CC[C@]21OC)[C@](C)(OC)C(=O)C=C3` (stereo in doubt), for which the figures for the pIC50 in the experiment on SiHa [7] and in the experiment with T47D [8] were 4.70 and 4.82, respectively.
Take `C=CC1=C(C)C(=O)C=C2c3ccc(O)c(C)c3CC[C@@]21OC`: the pIC50 is 5.06 in the experiment with A2780 [10]; 4.59 with NIH3T3 [9]; 6.05 with HeLa [12]; 5.21 with MCF7 [13]; 5.28 in the experiment with C-33-A [15]. Besides, the outcome in the experiment on HeLa [2] and in the experiment with T47D [14] was Active.
As to `C=CC1=C(C)C(=O)C=C2c3ccc(O)c(C)c3CC[C@@]21OCC`, the outcome in the experiment with MCF7 [5], in the experiment with HeLa [2] and with T47D [14] was Active. The pIC50 is 5.55 in the experiment on A2780 [10]; < 4.52 with NIH3T3 [9]; 5.43 with HeLa [12]; 5.06 in the experiment with T47D [8]; 5.31 in the experiment with C-33-A [15]. Besides, in the experiment on SiHa [1], the result was inactive.
